Legend:
Sambucus nigra lectin = experiment: Competition ELISA; conditions: by phage binding and competition ELISA
[1] = system: SK-N-SH human neuroblastoma cells; conditions: previous study; ref Zhang et al., 2017; cited from earlier work
[2] = system: neural cell adhesion molecule L1; experiment: L1 immunofluorescence staining, H2O2-stressed SK-N-SH cells; assay type: cell-based, human; conditions: 250 μM H2O2, 2 h, in comparison with the control group
How it was run: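 SK-N-SH cells were seeded at 1 × 10^4 per well, given 250 μM H2O2 for 2 h, then cultured 48 h (peptide arms at 20 μg/mL). Cells were fixed in 4% formaldehyde for 10 min and blocked with 10% donkey serum for 40 min. Anti-L1 mouse monoclonal (1:200) was applied overnight at 4°C, then Alexa 488 secondary (1:500) for 1 h, with DAPI mounting. Confocal L1 intensity was measured.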

[3] = system: SK-N-SH human neuroblastoma cells; experiment: Cell viability assay; assay type: cell-based; conditions: 250 μM H2O2, 2 h, in comparison with the vehicle control group
How it was run: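 SK-N-SH neuroblastoma cells were seeded at 1 × 10^4 per well and exposed to 250 μM H2O2 for 2 h. They were then cultured a further 48 h; peptide arms received 20 μg/mL. CCK-8 reagent was added for 2 h at 37°C, and absorbance was read at 490 nm. Five repeats; mean ± SEM; one-way ANOVA with Bonferroni post-hoc test.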

[4] = system: mouse cerebellar granule neurons; experiment: Neurite outgrowth assay, H2O2-stressed cerebellar granule neurons; assay type: cell-based; conditions: 250 μM H2O2, 2 h, in comparison with the vehicle control group
How it was run: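 Primary cerebellar granule neurons from C57BL/6 mice were seeded at 2 × 10^4 cells on poly-D-lysine in Neurobasal A without B-27. They received 250 μM H2O2 for 2 h, then 24 h culture (peptide arms at 20 μg/mL). Cells were fixed in 4% formaldehyde and stained with crystal violet. Neurites at least one soma diameter long and free of cell contact were measured at 40×, about 50 cells per group. Three repeats.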

H-PRHGKKPTNKRK-OH [mimetic peptide]
affinity to Sambucus nigra lectin (Sambucus nigra lectin): high affinity

OO [H2O2]
cell viability of SK-N-SH cells in response to H2O2 [1]: decreased in a dose- and time-dependent manner
L1 expression after H2O2 alone [2]: reduced L1 expression
survival of SK-N-SH cells after H2O2 alone [3]: reduced survival
neurite length after H2O2 alone [4]: reduced the lengths of neurites

— article PMC7034278 (Neural Regeneration Research, 2019)
